# FLuc stim CS – firefly luciferase counter-screen for stimulation assays. P08659. ATPlite luciferase biochemical, luminescence, 10 min; 0 = ATP-free wells, 1 = DMSO control. activation factor at 10 µM. 200,000 tested, under 10 active. AID 1027;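 active = luciferase activation factor, scaled between plate controls, of at least 2 with compound at 10 µM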
# Target sequence (P08659 whole entry, looked up): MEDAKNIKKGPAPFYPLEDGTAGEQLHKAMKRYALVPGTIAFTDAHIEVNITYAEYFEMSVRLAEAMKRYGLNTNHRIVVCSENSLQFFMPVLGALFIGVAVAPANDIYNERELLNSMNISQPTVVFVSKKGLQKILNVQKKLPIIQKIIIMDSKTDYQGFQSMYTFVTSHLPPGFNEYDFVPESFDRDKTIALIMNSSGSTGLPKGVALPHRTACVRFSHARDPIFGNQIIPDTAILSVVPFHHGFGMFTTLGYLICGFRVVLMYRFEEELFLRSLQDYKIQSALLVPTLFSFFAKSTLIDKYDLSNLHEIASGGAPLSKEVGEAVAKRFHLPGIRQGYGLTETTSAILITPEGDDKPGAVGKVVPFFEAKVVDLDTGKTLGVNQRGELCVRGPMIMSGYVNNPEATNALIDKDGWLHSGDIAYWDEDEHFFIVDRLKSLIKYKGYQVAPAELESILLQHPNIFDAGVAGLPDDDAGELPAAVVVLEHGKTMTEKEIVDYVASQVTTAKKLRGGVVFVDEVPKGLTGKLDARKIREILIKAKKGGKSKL
#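 System: Luciferase/luciferin detection reagent, cell-free biochemical luciferase assay | Medium: PBS buffer for ATP | Dosing: Test compounds dosed from 2 mM stocks in 100% DMSO | Timing: 10 min at ambient temperature | Signal: Luminescence measurement of luciferase light output | Evaluation: Luciferase activation, seen as luminescence increase over controls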
# PPC-1+TRAIL kill – kills PPC-1 cancer cells in the presence of TRAIL. actives 0.41% (n = 220,000). PPC-1 cells + TRAIL, ATPLite viability luminescence. AID 1443. cell killing (% activity), % at 4 µM or 5 µM;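 active = cell killing above 50% in the first pass at 4 µM, then a duplicate retest at 5 µM averaging 50% or more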;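 also: plate controls were cells with TRAIL plus DMSO for no effect and medium-only wells lacking cells for full effect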
# APP 5'UTR act – APP 5'UTR luciferase reporter activation; SH-SY5Y APP 5'UTR luciferase reporter, luminescence; zero percent = DMSO vehicle wells; activation, % at 2 µM; actives 1% (n = 190,000);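 active = activation above a set limit, based on mean plus 3 SD of controls, cut at about 140% in these data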
# FLuc inhib CS – inhibits firefly luciferase, flagging false hits in luciferase inhibition screens; actives 1.5% (n = 200,000); ATPLite firefly luciferase biochemical luminescence, 10 min; P08659; inhibition, % at 10 µM; AID 1006;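 active = inhibition above about 50% when tested at 10 µM, limit read from the data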
# NF-kB expr up – compounds increasing NF-kB expression in human neuronal cells | fold change at 12.5 µM | NF-kB reporter expression; active compounds read high | actives 1.6% (n = 190,000); in the data active = fold change above about 3.3
# TRAIL sens C8 – sensitizes caspase-8 expressing cells to TRAIL; NB7+C8 cells + TRAIL, ATPlite viability luminescence; inhibition (viability loss, TRAIL sensitization), % at 10 µM; actives 1% (n = 360,000);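 active = compounds causing at least 50% loss of cell viability in the single-dose screen, relative to plate controls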
# * = called active by the depositor; · = not tested or not shown. Rows were chosen to be rich in hits. Some 2.2% of all compounds tested hit in one or more screens of this group.
SMILES,FLuc stim CS,PPC-1+TRAIL kill,APP 5'UTR act,FLuc inhib CS,NF-kB expr up,TRAIL sens C8
CSc1sc(C(=O)NN)c2c1C(O)CCC2 (stereo unspecified),·,·,·,·,·,-8
COCCCN1C(=O)C(CC(=O)NCCN2CCOCC2)CC(C(=O)N(C(C)C)C(C)C)=C1C (stereo unspecified),·,·,·,·,·,3
CCN=C1NN=C(c2cc(C)n(Cc3ccco3)c2C)CS1,0.1,28,20,91*,0.29,8
Cc1ccc(CNc2ccc(N3CCOCC3)cc2)s1,0.3,15,84,73*,3.2,68*
Cc1cc(N2CCOCC2)nc2ccc(NC(=O)CCC(=O)N3CCC(C)CC3)cc12,0.7,19,9,28,1.3,-20
COc1ccc(Cc2c(-c3ccc(F)cc3)nc3cc(C)c(Br)c(C)n23)c(C)c1,·,·,·,·,·,27
CC(=O)Nc1cccc(-c2nc3ccccc3s2)c1,0.8,29,64,23,3,10
COc1ccc(-c2cc3nc4n(c(=O)c3s2)CCC4)cc1,0.2,-11,160*,84*,1.1,71*
CCOc1ccc(C(=O)c2cc([N+](=O)[O-])ccc2N2CCOCC2)cc1,1.1,22,-94,-6,3.6*,-8
O=C(Nc1ccc(Cl)cc1)/C(=C/c1cccc(O)c1)c1nc2ccccc2s1,1,37,-30,-1,0.99,88*
CC(=O)Nc1ccc(S(=O)(=O)NCCC(=O)OCc2ccc([N+](=O)[O-])cc2)cc1,·,·,·,·,·,-8
Cc1ccc(SCc2cn3c(C)csc3n2)cc1,0.4,40,199*,64*,5.7*,30
CC(C)(C)C(=O)COC(=O)CNC(=O)c1ccc(Oc2ccccc2)cc1,1,-16,6,1,1.2,0
CC(=O)c1ccc(N=Nc2c(C)[nH][nH]c2=O)cc1,·,·,·,·,·,-7
Nc1ncnc2c1ncn2[C@@H]1O[C@H](C(=O)N(CCC2=CCCCC2)CC2CC2)[C@@H](O)[C@H]1O,·,·,·,·,·,8
O=C1c2ccccc2C(=O)c2c(Nc3ccc(CCO)cc3)ccc(O)c21,·,-2,·,·,·,-2
Cc1cccc(C(=O)NNC(=O)Nc2ccccc2)c1,1.1,0,-9,-6,1.4,8
O/N=C/c1ccc(OCc2ccccc2F)c(Cl)c1,0.6,30,135,44,1.2,11
CC(C)(C)OC(=O)N/N=C/c1cccc([N+](=O)[O-])c1,0.2,31,95,79*,3.9*,30
COC(=O)c1ccc(COc2cccc(C)c2C)cc1,1.1,-4,13,-5,1.7,18
Cc1nnsc1C(=O)NC(C)C12CC3CC(CC(C3)C1)C2 (stereo unspecified),1,-10,8,-1,0.98,0
O=C(N/N=C/c1ccc(O)cc1)c1cccc(C(F)(F)F)c1,1.1,-4,-8,-6,1.2,6
O=C(NC(=S)Nc1nc2ccccc2s1)c1cccs1,0.1,13,145*,90*,2.5,84*
Cc1ccc(-n2[nH]c(C)c(/C=N/NC(=O)c3ccc(O)cc3O)c2=O)cc1,·,·,·,·,·,73*
COc1ccc(NC(=O)CN2CCc3ccccc3C2)c([N+](=O)[O-])c1,·,·,·,·,·,11
SMILES,FLuc stim CS,PPC-1+TRAIL kill,APP 5'UTR act,FLuc inhib CS,NF-kB expr up,TRAIL sens C8
COc1cccc(/C=C/C(=O)c2ccc[nH]2)c1,0.5,35,201*,52*,6.6*,9
CC(=O)c1cccc(NC(=O)CSc2ccc(-c3ccc4c(c3)OCO4)nn2)c1,0.8,28,29,21,1.5,64*
CC1OC(CCc2cccc(Cl)c2)Cc2[nH][nH]c(=O)c21 (stereo unspecified),·,·,·,·,·,-22
COc1ccc2c(c1)CC/C2=N\OC(=O)c1ccccc1OC,0.3,22,25,72*,1.7,2
CC(/C=N/N1CCN(c2ccccc2)CC1)=C\c1ccco1,0.8,22,80,17,3.6*,5
Nc1ccc(O)cc1C(=O)OCC(=O)c1ccc(C2CCCCC2)cc1,0.7,31,-49,28,6.8*,4
Nn1c(SCC(=O)NC2CCCC2)nnc1C(F)(F)F,·,·,·,·,·,-12
Cn1c(-c2ccc(Br)o2)nc2cc(Br)ccc21,0.4,29,·,64*,5.3*,36
O=C(Nc1ccc2oc(-c3ccccc3)nc2c1)c1ccco1,0.7,6,178*,29,5.1*,32
O=C(c1ccc(F)cc1)c1cnc(Nc2ccccc2)s1,0.4,40,126,62*,2.4,61*
CCn1c(O)c(/C=C2\C=Nc3ccccc32)sc1=Nc1ccc(C)cc1,1,5,16,-3,1.2,1
Cc1ccc2nc(-c3ccc(NS(=O)(=O)c4ccc(F)c(F)c4)cc3)sc2c1,0.5,20,180*,55*,6.5*,31
COc1c(C)cc(C(O)c2ncc(-c3ccccc3F)[nH]2)cc1C (stereo unspecified),·,·,·,·,·,-21
COC(=O)N/N=C/c1cc(C)n(-c2ccccc2)c1C,0.5,9,·,52*,1.1,9
Oc1[nH]c2ccccc2c1C=Nc1ccc2c(c1)OCCO2,0.2,36,183*,76*,4.4*,57*
CCn1cc(C(=O)NCCCN(CC(C)C)CC(C)C)c(=O)c2cc(S(=O)(=O)N3CCOCC3)ccc21,·,·,·,·,·,20
COc1cc(NC(=O)CSc2ncnc3c2cnn3Cc2ccccc2)cc(OC)c1,1.1,2,3,-8,1.1,-24
COc1ccc(C(=O)/C=C/c2ccc(O)cc2)cc1,0.4,-1,12,55*,3.6*,32
O=C1Nc2ccccc2N(C(=O)c2c(F)cccc2F)C1c1nc2ccccc2[nH]1 (stereo unspecified),·,·,·,·,·,77*
Cc1csc(Nc2ccc(C(=O)O)cc2)n1,·,-4,·,·,·,12
Cc1cccc(C(=O)Nc2ccn(C)n2)c1,·,·,·,·,·,14
O=c1cc(C(Cl)(Cl)Cl)oc2c1ccc1ccccc12,1,17,-8,-2,1.3,90*
c1ccc2sc(Sc3ncnc4sccc34)nc2c1,0.4,13,0,64*,1.8,-13
COc1cccc(C(=O)Nc2nc3c(s2)CN(C)CC3)c1,0.4,23,60,56*,1.8,23
Cc1cc(/C=N/NC(N)=S)c(C)n1-c1ccc(Cl)c(Cl)c1,1,38,-6,-4,7.8*,3
O=C(O/N=C1/CCSc2ccccc21)c1ccccc1,0.3,23,8,75*,1.3,-4
CCC(=O)Nc1cccc(-c2ccc(N3CCN(C)CC3)nn2)c1,·,·,·,·,·,10
COc1ccc2oc(C(=O)Nc3ccc(C)cn3)c(C)c2c1,·,·,·,·,·,33
COc1c(C)oc2cc(O)ccc2c1=O,1.1,14,-1,-6,1.4,2
